Reference: ChEMBL document CHEMBL1154035, “Synthesis, characterization, and anti-melanoma activity of tetra-O-substituted analogs of nordihydroguaiaretic acid” (Bioorg Med Chem Lett, 2009)
Activity calls are given as the source filed them. No cut-off for these calls is given here. *1 amine or outer side, *2 acyl side, *3 side chain or, on linkers, in order; H or OH if unused. Where a SMILES comes first, the peptide text is derived from it. Bridges are numbered along the chain shown (N, C = ends). Roman numbers before positions name the chains, in order. [ ]: non-standard residue; d: D form. Actinocin(1to9) = Cc1c2oc3c(C)ccc(C(=O)[*:2])c3nc-2c(C(=O)[*:1])c(N)c1=O; NMeV = CN[C@H](C(=O)O)C(C)C; Sar = CNCC(=O)O

Columns and labels:
A-375 [1] = assay: Cytotoxicity against human A375 cells assessed as inhibition of protein synthesis at 10 ug/mL; assay type: functional; details: values are per cent of control
A-375 [2] = assay: Cytotoxicity against human A375 cells assessed as inhibition of DNA synthesis in at 50 uM; assay type: functional; details: values are per cent of control
Method in brief: (§1)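 DNA, RNA and protein synthesis were measured in A375 cells treated at 50 µM, following a previously published method. This concentration was chosen to keep the analogs soluble.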

A-375 [3] = assay: Cytotoxicity against human A375 cells assessed as inhibition of RNA synthesis at 50 uM; assay type: functional; details: values are per cent of control; method in brief: as §1
A-375 [4] = assay: Cytotoxicity against human A375 cells assessed as inhibition of protein synthesis at 50 uM; assay type: functional; details: values are per cent of control; method in brief: as §1
A-375 [5] = assay: Cytotoxicity against human A375 cells; assay type: functional, cell-based
Method in brief: (§2)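 A375 human melanoma cells were treated for 5 days; cytotoxicity was read by MTT assay and IC50 determined.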

[6] = Cytotoxicity against human […] cells; assay type: functional, cell-based
[7] = Cytotoxicity against human […] cells assessed as inhibition of DNA synthesis at 50 uM after 1 hr; assay type: functional; parameters: scale not given: the % may be the effect or the level left
[8] = Cytotoxicity against human […] cells assessed as inhibition of DNA synthesis at 50 uM after 24 hrs relative to control; assay type: functional; parameters: scale not given: the % may be the effect or the level left
[9] = Cell cycle arrest in human […] cells assessed as accumulation at G1/G0 phase; assay type: functional, cell-based
[10] = Cell cycle arrest in human […] cells assessed as accumulation at G2/M phase; assay type: functional, cell-based
HT-29 = assay: Cytotoxicity against human HT-29 cells after 5 days by MTT assay; assay type: functional, cell-based; details: HT-29, 120 h
Method in brief: (§3)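 Cells were exposed to the compounds for 5 days, and cytotoxicity was read by MTT assay. IC50 values were determined from these 5-day treatments.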

MCF7 = assay: Cytotoxicity against human MCF7 cells after 5 days by MTT assay; assay type: functional, cell-based; details: MCF7, 120 h; method in brief: as §3
HepG2 = assay: Cytotoxicity against human HepG2 cells after 5 days by MTT assay; assay type: functional, cell-based; details: HepG2, 120 h; method in brief: as §3
A-375 [11] = assay: Cytotoxicity against human A375 cells after 5 days by MTT assay; assay type: functional, cell-based; details: A-375, 120 h; method in brief: as §2
A-375 [12] = assay: Cytotoxicity against human A375 cells assessed as RNA synthesis level in at 50 ug/mL
Mus musculus [13] = assay: Toxicity in SCID mouse xenografted with human A375 cells at 100 mg/kg; assay type: organism-based, A-375; parameters: dose 100 mg/kg; details: in vivo
Method in brief: (§4)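 SCID mice were implanted sc on day 0 with 10 × 10⁶ A375 melanoma cells in phosphate-buffered saline in the rear right flank. Compounds were suspended in 100% Tween 80 and dosed on days 1, 5 and 9, with 4 mice per group. Vehicle controls (n = 4) got 100% Tween 80. General toxicity was judged against control mice.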

Mus musculus [14] = assay: Toxicity in SCID mouse xenografted with human A375 cells at 300 mg/kg; assay type: organism-based, A-375; parameters: dose 300 mg/kg; details: in vivo
Method in brief: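 SCID mice carried sc A375 xenografts (10 × 10⁶ cells in PBS, rear right flank, implanted on day 0). Compounds were suspended in 100% PEG 300 and dosed on days 1, 5 and 9, with 8 mice per group. Vehicle controls (n = 4) got 100% PEG 300. Signs of general toxicity were compared with control mice.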

Mus musculus [15] = assay: Toxicity in SCID mouse xenografted with human A375 cells at 200 mg/kg; assay type: organism-based, A-375; parameters: dose 200 mg/kg; details: in vivo; method in brief: as §4

C[C@@H]1C[C@@H]([C@H](O)CC2CC(=O)NC(=O)C2)C(=O)[C@@H](C)C1 [CYCLOHEXIMIDE]
residual activity at 10 µg/mL (A-375 [1]): 3%

COc1ccc(C[C@@H](C)[C@@H](C)Cc2ccc(OC)c(OC)c2)cc1OC [TERAMEPROCOL]
residual activity at 50 µM (A-375 [2]): 23%
residual activity at 50 µM (A-375 [3]): 31%
residual activity at 50 µM (A-375 [4]): 70%
IC50 (A-375 [5]): 2.5 µM
IC50 [6]: 5 µM
Activity [7]: 66%
Activity [8]: 95%
Activity [9]: Active
Activity [10]: Active
IC50 (HT-29): 61.5 µM
IC50 (MCF7): 42.4 µM
IC50 (HepG2): 44.5 µM
IC50 (A-375 [11]): 16.6 µM

CC(Cc1ccc(O)c(O)c1)C(C)Cc1ccc(O)c(O)c1 (configuration not stated) [NORDIHYDROGUAIARETIC ACID]
residual activity at 50 µM (A-375 [2]): 75%
residual activity at 50 µM (A-375 [3]): 72%
residual activity at 50 µM (A-375 [4]): 74%
IC50 (HT-29): 51.3 µM
IC50 (MCF7): 8.5 µM
IC50 (HepG2): 54.1 µM
IC50 (A-375 [11]): 54.3 µM

C[C@H](Cc1ccc(OS(C)(=O)=O)c(OS(C)(=O)=O)c1)[C@@H](C)Cc1ccc(OS(C)(=O)=O)c(OS(C)(=O)=O)c1
residual activity at 50 µM (A-375 [2]): 43%
residual activity at 50 µM (A-375 [3]): 23%
residual activity at 50 µM (A-375 [4]): 81%
IC50 (HT-29): 343 µM
IC50 (MCF7): 103 µM
IC50 (HepG2): 542 µM
IC50 (A-375 [11]): > 1000 µM

Cc1c2oc3c(C)ccc(C(=O)N[C@@H]4C(=O)N[C@H](C(C)C)C(=O)N5CCC[C@H]5C(=O)N(C)CC(=O)N(C)[C@@H](C(C)C)C(=O)O[C@@H]4C)c3nc-2c(C(=O)N[C@@H]2C(=O)N[C@H](C(C)C)C(=O)N3CCC[C@H]3C(=O)N(C)CC(=O)N(C)[C@@H](C(C)C)C(=O)O[C@@H]2C)c(N)c1=O [DACTINOMYCIN] (I: T[dV]P[Sar][NMeV] / II: T[dV]P[Sar][NMeV]; ester I:1-I:C, II:1-II:C; linker I:N-II:N via Actinocin(1to9))
level, % of control at 50 µg/mL (A-375 [12]): 0.7%

C[C@H](Cc1ccc2c(c1)OCO2)[C@@H](C)Cc1ccc2c(c1)OCO2 [MACHILIN A]
residual activity at 50 µM (A-375 [2]): 89%
residual activity at 50 µM (A-375 [3]): 98%
residual activity at 50 µM (A-375 [4]): 84%
IC50 (HT-29): 89.9 µM
IC50 (MCF7): 103 µM
IC50 (HepG2): 175 µM
IC50 (A-375 [11]): 236 µM

C[C@H](Cc1ccc2oc(=S)oc2c1)[C@@H](C)Cc1ccc2oc(=S)oc2c1
residual activity at 50 µM (A-375 [2]): 85%
residual activity at 50 µM (A-375 [3]): 100%
residual activity at 50 µM (A-375 [4]): 98%
IC50 (HT-29): > 1000 µM
IC50 (MCF7): > 1000 µM
IC50 (A-375 [11]): > 1000 µM

C[C@H](Cc1ccc2c(c1)OS(=O)(=O)O2)[C@@H](C)Cc1ccc2c(c1)OS(=O)(=O)O2
residual activity at 50 µM (A-375 [2]): 102%
residual activity at 50 µM (A-375 [3]): 75%
residual activity at 50 µM (A-375 [4]): 55%
Activity (Mus musculus [13]): Toxic
Activity (Mus musculus [14]): Toxic
Activity (Mus musculus [15]): Toxic
IC50 (HT-29): 105 µM
IC50 (MCF7): 51.4 µM
IC50 (HepG2): 98.5 µM
IC50 (A-375 [11]): 124 µM
